Test results reported in ChEMBL document CHEMBL2412978, “Effect of ring-constrained phenylpropyloxyethylamines on sigma receptors” (Bioorg Med Chem, 2013).
The source made the active and inactive calls. The calls are words filed in the database; no cut-off is given here.

How the values were obtained:
Rattus norvegicus = organism: Rattus norvegicus; assay: Selectivity ratio of Ki for sigma 2 receptor in rat brain homogenates to Ki for sigma 1 receptor in rat brain homogenates; assay type: tissue-based
Mus musculus [1] = assay: Anticonvulsant activity in ip dosed Swiss Webster mouse assessed as reversal of cocaine-induced loss of righting reflexes administered 15 mins before cocaine challenge measured after 30 mins; assay type: functional, organism-based
In short: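 Male Swiss Webster mice, n = 10 per group, given test compound ip (0–30 mg/kg range across doses including vehicle 0) 15 min before convulsive cocaine 70 mg/kg ip. Animals watched 30 min after cocaine for occurrence of convulsions; groups compared by Fisher's exact test.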

Mu-type opioid receptor = Mu-type opioid receptor (Homo sapiens, UniProt P35372); assay: Displacement of [3H]DAMGO from human mu opioid receptor expressed in CHO cells after 120 mins by liquid scintillation counting; assay type: cell-based
In short: (§1)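 Membranes from CHO cells stably expressing human μ, δ or κ opioid receptor. Radioligands: μ 1.3 nM [3H]DAMGO, δ 1.2 nM [3H]DPDPE, κ 1.7 nM [3H]U69,593; nonspecific with 1 μM of the matching unlabelled ligand.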

[2] = Displacement of [3H]di-o-tolylguanidine from sigma 2 receptor in rat brain homogenates after 120 mins by liquid scintillation counting; assay type: tissue-based
[3] = target: Kappa-type opioid receptor (Homo sapiens, UniProt P41145); assay: Displacement of [3H]U69,593 from human kappa opioid receptor expressed in CHO cells after 120 mins by liquid scintillation counting; assay type: cell-based; in short: as §1
Mus musculus [4] = assay: Anticonvulsant activity in Swiss Webster mouse assessed as reversal of cocaine-induced loss of righting reflexes at 30 mg/kg, ip administered 15 mins before cocaine challenge measured after 30 mins; assay type: functional, organism-based; design: dose 30 mg/kg
In short: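 Male Swiss Webster mice, n = 10/group, given test compound ip (0, 1, 10 or 30 mg/kg) 15 min before a convulsive dose of cocaine (70 mg/kg ip). Animals observed for convulsions for 30 min after cocaine injection. Groups compared by Fisher's exact test.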

Chain of Kappa-type opioid receptor (P41145 whole entry): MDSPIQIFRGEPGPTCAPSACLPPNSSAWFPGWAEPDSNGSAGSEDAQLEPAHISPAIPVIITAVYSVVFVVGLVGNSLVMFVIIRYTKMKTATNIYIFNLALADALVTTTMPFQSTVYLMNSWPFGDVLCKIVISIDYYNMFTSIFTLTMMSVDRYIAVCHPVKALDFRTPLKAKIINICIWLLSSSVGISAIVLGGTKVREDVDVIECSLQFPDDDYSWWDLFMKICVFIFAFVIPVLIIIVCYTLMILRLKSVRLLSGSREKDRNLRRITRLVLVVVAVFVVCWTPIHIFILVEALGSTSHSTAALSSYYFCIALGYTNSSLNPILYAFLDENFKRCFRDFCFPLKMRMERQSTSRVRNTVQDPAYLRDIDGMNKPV
Chain of Mu-type opioid receptor (P35372 whole entry): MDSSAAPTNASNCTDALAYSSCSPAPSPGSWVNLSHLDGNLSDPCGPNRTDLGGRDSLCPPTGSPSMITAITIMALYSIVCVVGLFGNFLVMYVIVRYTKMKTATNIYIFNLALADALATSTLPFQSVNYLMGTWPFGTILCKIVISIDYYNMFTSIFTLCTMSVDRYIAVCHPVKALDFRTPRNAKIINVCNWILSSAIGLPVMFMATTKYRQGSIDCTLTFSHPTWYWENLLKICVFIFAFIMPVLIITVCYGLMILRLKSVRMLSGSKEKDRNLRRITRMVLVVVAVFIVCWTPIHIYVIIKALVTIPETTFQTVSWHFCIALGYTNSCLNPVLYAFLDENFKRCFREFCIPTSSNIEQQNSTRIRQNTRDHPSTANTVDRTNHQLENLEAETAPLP

Ratio Ki (Rattus norvegicus)	Ki (Mu-type opioid receptor) [nM]	Ki [2] [nM]	Ki [3] [nM]	Structure (SMILES)	Activity (Mus musculus [1])	Activity (Mus musculus [4])
0.4	> 10000	6.7	–	CN(CCCc1ccccc1)[C@H]1CCCC[C@@H]1O (relative stereo)	Dose-dependent effect	–
7	–	570	21000	CN(CCc1ccccc1)[C@H]1CCCC[C@@H]1OCCCc1ccccc1 (relative stereo)	–	–
65	–	3800	–	CN(C)[C@H]1CCCC[C@@H]1OCCCc1ccccc1 (relative stereo)	–	–
–	–	> 10000	–	CN(CCCc1ccccc1)[C@H]1CCCC[C@@H]1OCCCc1ccccc1 (racemic)	–	–
240	–	1100	–	CN(C)[C@H]1CCCC[C@@H]1OC/C=C/c1ccccc1 (relative stereo)	–	–

Structure (SMILES)	Ratio Ki (Rattus norvegicus)	Ki (Mu-type opioid receptor) [nM]	Ki [2] [nM]	Ki [3] [nM]	Activity (Mus musculus [1])	Activity (Mus musculus [4])
CN(CCc1ccccc1)[C@H]1CCCC[C@@H]1O (relative stereo)	2	–	220	–	–	Active
c1ccc(CCN2CCCCC2)cc1 [1-PHENETHYLPIPERIDINE]	5	–	140	–	–	–
